For 39 compounds, EC50 results are on record in ChEMBL document CHEMBL1146838, “4-Hydroxy-3-methyl-6-phenylbenzofuran-2-carboxylic acid ethyl ester derivatives as potent anti-tumor agents” (Bioorg Med Chem Lett, 2004).

≈ marks a conversion by molar mass, not a printed value.

For this assay, the system named is WI-38 VA13. Put plainly: Cytotoxicity against VA13 cell line; Expressed as effective concentration. Type of assay: functional, cell-based. Particulars: Homo sapiens. Put shortly:
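Human tumorigenic VA13 cells grown in MEM-E with penicillin/streptomycin and 10% fetal calf serum, seeded at 1.5–3.0×10³ cells/well, cultured 2–3 days. Compounds in DMSO (final <0.5%) added for 24 h, then washed out and cells cultured a further 3 days in fresh medium. XTT with phenazine methosulfate added for 2.5 h, OD450 read. Viability computed relative to untreated and cell-free blanks; EC50 taken from dose–response curve.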
The EC50 is the concentration needed to bring the measured effect to its halfway point. Higher therefore signals lower potency in that assay. `Cc1c(C(=O)c2ccc(F)c(F)c2)oc2cc(-c3ccccc3)cc(O)c12` yielded an EC50 of 0.4 µg/mL (≈ 1.1 µM).
The same measure for `COc1ccccc1C(=O)c1oc2cc(-c3ccccc3)cc(O)c2c1C`: 0.09 µg/mL (≈ 0.251 µM); for `Cc1c(C(=O)O)oc2cc(-c3ccccc3)cc(O)c12`: more than 4 µg/mL.
`Cc1ncsc1CCOC(=O)c1oc2cc(-c3ccccc3)cc(O)c2c1C` yielded an EC50 of 0.055 µg/mL (≈ 0.14 µM).
Under `CCOC(=O)c1oc2cc(-c3ccccc3)cc(O)c2c1C` stands 0.04 µg/mL (≈ 0.135 µM); under `CC(=O)c1oc2cc(-c3ccccc3)cc(O)c2c1C`, 0.08 µg/mL (≈ 0.3 µM); under `COc1ccc(CCOC(=O)c2oc3cc(-c4ccccc4)cc(O)c3c2C)cc1`, 0.02 µg/mL (≈ 0.0497 µM).
As for `COCc1ccccc1C(=O)c1oc2cc(-c3ccccc3)cc(O)c2c1C`, the midpoint of the response, the EC50, lay at 0.1 µg/mL (≈ 0.269 µM).
In the case of `CCC(=O)c1oc2cc(-c3ccccc3)cc(O)c2c1C`, the EC50 came out at 0.27 µg/mL (≈ 0.963 µM).
In the case of `COc1ccc(CCOC(=O)c2oc3cc(-c4ccccc4)cc(O)c3c2C)cc1OC`, the EC50 was 0.021 µg/mL (≈ 0.0486 µM).
The same measure for `CCc1ccc(C(=O)c2oc3cc(-c4ccccc4)cc(O)c3c2C)cc1`: more than 4 µg/mL; for `Cc1c(C(=O)CCc2ccccc2)oc2cc(-c3ccccc3)cc(O)c12`: more than 4 µg/mL; for `Cc1c(C(=O)NCCc2ccccn2)oc2cc(-c3ccccc3)cc(O)c12`: 1.5 µg/mL (≈ 4.03 µM).
`CCCCC(=O)c1oc2cc(-c3ccccc3)cc(O)c2c1C`: the EC50 was determined as 2 µg/mL (≈ 6.49 µM).
`Cc1c(C(=O)C(C)(C)C)oc2cc(-c3ccccc3)cc(O)c12` registered an EC50 of 0.41 µg/mL (≈ 1.33 µM). This EC50 is about 4.9-fold lower than that of the compound before.
The compound `Cc1c(C(=O)C(C)C)oc2cc(-c3ccccc3)cc(O)c12` gave an EC50 of 0.41 µg/mL (≈ 1.39 µM).
`COc1cc(C(F)(F)F)ccc1C(=O)c1oc2cc(-c3ccccc3)cc(O)c2c1C`: the midpoint of the response, the EC50, lay at 0.26 µg/mL (≈ 0.61 µM).
The same measure for `Cc1c(C(=O)c2nccs2)oc2cc(-c3ccccc3)cc(O)c12`: 0.4 µg/mL (≈ 1.19 µM); for `Cc1c(C(=O)Cc2ccccc2)oc2cc(-c3ccccc3)cc(O)c12`: more than 4 µg/mL; for `Cc1c(C(=O)c2cccc(OC(C)C)c2)oc2cc(-c3ccccc3)cc(O)c12`: 0.35 µg/mL (≈ 0.906 µM).
In the case of `Cc1c(C(=O)c2cnc3ccccc3c2)oc2cc(-c3ccccc3)cc(O)c12`, the EC50 was more than 4 µg/mL.
Under `COc1ccc(C(=O)c2oc3cc(-c4ccccc4)cc(O)c3c2C)c(C(F)(F)F)c1` stands 0.4 µg/mL (≈ 0.938 µM); under `Cc1c(C(=O)C2CCCCC2)oc2cc(-c3ccccc3)cc(O)c12`, 0.45 µg/mL (≈ 1.35 µM).
`Cc1c(C(=O)c2ccc(Oc3ccccc3)cc2)oc2cc(-c3ccccc3)cc(O)c12` had an EC50 of more than 4 µg/mL.
`CCCC(=O)c1oc2cc(-c3ccccc3)cc(O)c2c1C` registered an EC50 of 0.59 µg/mL (≈ 2 µM).
In turn, `Cc1c(C(=O)c2ccccn2)oc2cc(-c3ccccc3)cc(O)c12` had an EC50 of 0.6 µg/mL (≈ 1.82 µM).
Turning to `Cc1c(C(=O)c2cccc(CN(C)C)c2)oc2cc(-c3ccccc3)cc(O)c12`, the EC50 came to 0.09 µg/mL (≈ 0.233 µM).
In turn, `Cc1c(C(=O)c2ccc(N(C)C)cc2)oc2cc(-c3ccccc3)cc(O)c12` had an EC50 of more than 4 µg/mL.
Consider `Cc1c(C(=O)c2ccc(CN(C)C)cc2)oc2cc(-c3ccccc3)cc(O)c12`, for which the EC50 was more than 4 µg/mL.
Under `Cc1c(C(=O)OC(C)C)oc2cc(-c3ccccc3)cc(O)c12` stands 0.06 µg/mL (≈ 0.193 µM); under `Cc1c(C(=O)c2ccccc2)oc2cc(-c3ccccc3)cc(O)c12`, 0.6 µg/mL (≈ 1.83 µM).
Under `COc1ccc(C(=O)c2oc3cc(-c4ccccc4)cc(O)c3c2C)c(OC)c1` stands 0.04 µg/mL (≈ 0.103 µM); under `Cc1c(C(=O)c2cncnc2)oc2cc(-c3ccccc3)cc(O)c12`, 0.7 µg/mL (≈ 2.12 µM); under `Cc1c(C(=O)c2cccc(C(F)(F)F)c2)oc2cc(-c3ccccc3)cc(O)c12`, more than 4 µg/mL.
Compound `Cc1c(C(=O)c2cccs2)oc2cc(-c3ccccc3)cc(O)c12` yielded an EC50 of 2 µg/mL (≈ 5.98 µM).
Under `COc1ccc(OC)c(C(=O)c2oc3cc(-c4ccccc4)cc(O)c3c2C)c1` stands 0.09 µg/mL (≈ 0.232 µM).
`Cc1c(C(=O)c2ccccc2-c2ccccc2)oc2cc(-c3ccccc3)cc(O)c12`: a half-maximal effect (EC50) was put at 0.1 µg/mL (≈ 0.247 µM).
The compound `COc1ccc(C(=O)c2oc3cc(-c4ccccc4)cc(O)c3c2C)cc1` came in with an EC50 of 0.28 µg/mL (≈ 0.781 µM).
`COc1ccc(C(=O)c2oc3cc(-c4ccccc4)cc(O)c3c2C)cc1OC` showed an EC50 of 0.45 µg/mL (≈ 1.16 µM).
